According to ChEMBL document CHEMBL5233208, “Optimization of P2Y12 Antagonist Ethyl 6-(4-((Benzylsulfonyl)carbamoyl)piperidin-1-yl)-5-cyano-2-methylnicotinate (AZD1283) Led to the Discovery of an Oral Antiplatelet Agent with Improved Druglike Properties” (J Med Chem, 2019):
One block for each compound: values may come before it. The source made the active and inactive calls. The rule behind the calls is not given here.

Assays:
[1] = species on record: Homo sapiens; test: Antiplatelet activity in human platelet-rich plasma assessed as inhibition of ADP-induced platelet aggregation by aggregometry; type: functional
Outline: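 Human PRP from healthy donors free of aspirin/NSAIDs for at least two weeks, drawn into ACD; PRP spun at 300 g for 10 min, PPP at 2000 g. Compound in 0.5% DMSO preincubated 2 min at 37 °C with stirring (900 rpm). Aggregation induced by 10 μM ADP (final) and followed optically for 5 min.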

[2] = test system: Rattus norvegicus; test: Antithrombotic activity in anesthetized Wistar rat model of tail-bleeding assessed as increase in bleeding time po administered as single dose measured at 1.5 hrs post dose; type: functional
Outline: (§1)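 Male rats (250–300 g, n = 10 per dose) acclimatized at least 7 days, then dosed by oral gavage. At 1.5 h, anesthetized with 2% pentobarbital i.p. at 50 mg/kg. Tail transected 4 mm from the tip and immersed in saline at 37 °C; bleeding ended when no blood appeared for 30 s. Bleeding time and blood loss weight recorded as mean ± SEM.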

[3] = test system: Rattus norvegicus; test: Antithrombotic activity in anesthetized Wistar rat model of FeCL3-induced carotid artery thrombosis assessed as reduction in thrombus weight po administered as single dose measured at 1.5 hrs post dose; type: functional
Outline: (§2)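 Compounds in 0.5% CMC-Na given to Wistar rats as a single oral gavage dose (10 mL/kg). Rats anesthetized with 2% pentobarbital i.p. at 50 mg/kg and kept on a heating pad. At 1.5 h post-dose, filter paper soaked in 20% FeCl3 applied to the isolated left carotid artery for 10 min; thrombus weight recorded. Mean ± SEM, n = 10.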

[4] = test system: Rattus norvegicus; test: Antithrombotic activity in anesthetized Wistar rat model of tail-bleeding assessed as increase in bleeding weight at […], po administered as single dose measured at 1.5 hrs post dose; type: functional
[5] = test system: Rattus norvegicus; test: Antithrombotic activity in anesthetized Wistar rat model of tail-bleeding assessed as increase in bleeding weight at 5 mg/kg, po administered as single dose measured at 1.5 hrs post dose; type: functional; outline: as §1
[6] = test system: Rattus norvegicus; test: Antithrombotic activity in anesthetized Wistar rat model of tail-bleeding assessed as increase in bleeding weight at 10 mg/kg, po administered as single dose measured at 1.5 hrs post dose; type: functional; outline: as §1
[7] = test system: Rattus norvegicus; test: Antithrombotic activity in anesthetized Wistar rat model of tail-bleeding assessed as increase in bleeding weight at 20 mg/kg, po administered as single dose measured at 1.5 hrs post dose; type: functional; outline: as §1
[8] = test system: Rattus norvegicus; test: Antithrombotic activity in anesthetized Wistar rat model of FeCL3-induced carotid artery thrombosis assessed as reduction in thrombus weight at 10 mg/kg, po administered as single dose measured at 1.5 hrs post dose; type: functional, organism-based; outline: as §2
[9] = Metabolic stability in rat liver microsomes assessed as half life at […] measured up to 60 mins in presence of NADPH regeneration system by LC-MS/MS analysis; type: ADME, Microsome
[10] = Metabolic stability in dog liver microsomes assessed as half life at […] measured up to 60 mins in presence of NADPH regeneration system by LC-MS/MS analysis; type: ADME, Canis lupus familiaris, Microsome
[11] = Metabolic stability in human liver microsomes assessed as half life at […] measured up to 60 mins in presence of NADPH regeneration system by LC-MS/MS analysis; type: ADME, Microsome
[12] = Cmax in Sprague-Dawley rat at 5 mg/kg,po measured up to 24 hrs by LC-MS/MS analysis; type: ADME, organism-based; parameters: time < 24 hrs, dose 5 mg/kg, route po; details: in vivo
[13] = Half life in Sprague-Dawley rat at 5 mg/kg,po measured up to 24 hrs by LC-MS/MS analysis; type: ADME, organism-based; details: in vivo
[14] = Tmax in Sprague-Dawley rat at 5 mg/kg,po measured up to 24 hrs by LC-MS/MS analysis; type: ADME, organism-based; details: in vivo
[15] = AUC (0 to infinity) in Sprague-Dawley rat at 5 mg/kg,po measured up to 24 hrs by LC-MS/MS analysis; type: ADME, organism-based; parameters: time < 24 hrs, dose 5 mg/kg, route po; details: in vivo
[16] = MRT in Sprague-Dawley rat at 5 mg/kg,po measured up to 24 hrs by LC-MS/MS analysis; type: ADME, organism-based; details: in vivo
[17] = molecular target: T1, Cytochrome P450 1A2 (Homo sapiens, UniProt P05177); test: Inhibition of CYP1A2 in human liver microsomes using phenacetin as substrate preincubated for 10 mins followed by NADPH addition and measured after 15 mins by LC-MS/MS analysis
T1 sequence (P05177 whole entry): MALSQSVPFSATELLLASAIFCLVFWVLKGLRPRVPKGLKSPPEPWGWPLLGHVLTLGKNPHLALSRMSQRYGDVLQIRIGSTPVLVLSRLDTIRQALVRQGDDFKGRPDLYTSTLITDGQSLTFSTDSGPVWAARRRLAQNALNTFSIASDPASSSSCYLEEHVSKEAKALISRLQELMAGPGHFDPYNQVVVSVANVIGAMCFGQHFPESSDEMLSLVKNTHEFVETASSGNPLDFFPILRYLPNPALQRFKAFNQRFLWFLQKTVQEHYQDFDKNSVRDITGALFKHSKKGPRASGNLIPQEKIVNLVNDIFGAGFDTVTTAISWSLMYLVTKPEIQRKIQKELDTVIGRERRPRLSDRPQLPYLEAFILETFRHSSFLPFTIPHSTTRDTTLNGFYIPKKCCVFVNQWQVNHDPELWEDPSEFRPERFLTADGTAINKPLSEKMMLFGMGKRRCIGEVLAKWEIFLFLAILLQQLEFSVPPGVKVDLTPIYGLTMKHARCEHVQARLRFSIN

[18] = molecular target: Cytochrome P450 2C9 (Homo sapiens, UniProt P11712); test: Inhibition of CYP2C9 in human liver microsomes using tolbutamide as substrate preincubated for 10 mins followed by NADPH addition and measured after 15 mins by LC-MS/MS analysis
[19] = molecular target: Cytochrome P450 2C19 (Homo sapiens, UniProt P33261); test: Inhibition of CYP2C19 in human liver microsomes using S-mephenytoin as substrate preincubated for 10 mins followed by NADPH addition and measured after 15 mins by LC-MS/MS analysis
[20] = molecular target: Cytochrome P450 2D6 (Homo sapiens, UniProt P10635); test: Inhibition of CYP2D6 in human liver microsomes using dextromethorphan as substrate preincubated for 10 mins followed by NADPH addition and measured after 15 mins by LC-MS/MS analysis
[21] = molecular target: T2, Cytochrome P450 3A4 (Homo sapiens, UniProt P08684); test: Inhibition of CYP3A4 in human liver microsomes using Midazolam as substrate preincubated for 10 mins followed by NADPH addition and measured after 15 mins by LC-MS/MS analysis
[22] = molecular target: T2, Cytochrome P450 3A4; test: Inhibition of CYP3A4 in human liver microsomes using testosterone as substrate preincubated for 10 mins followed by NADPH addition and measured after 15 mins by LC-MS/MS analysis
[23] = Metabolic stability in rat liver microsomes assessed as intrinsic clearance at 0.1 µM measured up to 60 mins in presence of NADPH regeneration system by LC-MS/MS analysis; details: 1 h
[24] = Metabolic stability in dog liver microsomes assessed as intrinsic clearance at 0.1 µM measured up to 60 mins in presence of NADPH regeneration system by LC-MS/MS analysis; details: 1 h
[25] = Metabolic stability in human liver microsomes assessed as intrinsic clearance at 0.1 µM measured up to 60 mins in presence of NADPH regeneration system by LC-MS/MS analysis; details: 1 h

T2 sequence (P08684 whole entry): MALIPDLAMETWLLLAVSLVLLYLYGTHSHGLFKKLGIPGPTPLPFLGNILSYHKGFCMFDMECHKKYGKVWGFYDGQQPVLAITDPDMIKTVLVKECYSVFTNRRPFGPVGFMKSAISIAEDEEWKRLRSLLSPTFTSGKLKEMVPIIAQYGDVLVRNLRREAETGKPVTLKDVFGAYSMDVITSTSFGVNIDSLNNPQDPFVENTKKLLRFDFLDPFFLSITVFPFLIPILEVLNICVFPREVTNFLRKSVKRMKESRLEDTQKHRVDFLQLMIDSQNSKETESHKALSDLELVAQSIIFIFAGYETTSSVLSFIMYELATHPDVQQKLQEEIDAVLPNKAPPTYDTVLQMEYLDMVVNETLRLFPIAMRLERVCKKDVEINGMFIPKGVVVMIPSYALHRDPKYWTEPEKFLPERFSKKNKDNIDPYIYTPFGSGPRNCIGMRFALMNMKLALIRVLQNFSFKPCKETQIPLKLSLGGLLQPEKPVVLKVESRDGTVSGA
Sequence of Cytochrome P450 2C9 (P11712 whole entry): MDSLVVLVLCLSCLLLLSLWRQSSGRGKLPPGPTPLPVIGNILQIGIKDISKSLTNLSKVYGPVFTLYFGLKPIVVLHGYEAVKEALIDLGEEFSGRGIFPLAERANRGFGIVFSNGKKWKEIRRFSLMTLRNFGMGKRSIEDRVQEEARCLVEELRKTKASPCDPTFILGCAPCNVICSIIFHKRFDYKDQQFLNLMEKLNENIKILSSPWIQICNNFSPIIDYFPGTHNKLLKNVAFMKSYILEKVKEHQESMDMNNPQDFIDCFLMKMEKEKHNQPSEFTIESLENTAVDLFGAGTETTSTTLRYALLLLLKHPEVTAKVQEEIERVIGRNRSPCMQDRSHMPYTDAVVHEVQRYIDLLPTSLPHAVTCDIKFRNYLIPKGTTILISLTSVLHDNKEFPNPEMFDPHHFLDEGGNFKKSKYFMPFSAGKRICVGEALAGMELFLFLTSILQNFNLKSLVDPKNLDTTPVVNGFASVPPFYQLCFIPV
Sequence of Cytochrome P450 2D6 (P10635 whole entry): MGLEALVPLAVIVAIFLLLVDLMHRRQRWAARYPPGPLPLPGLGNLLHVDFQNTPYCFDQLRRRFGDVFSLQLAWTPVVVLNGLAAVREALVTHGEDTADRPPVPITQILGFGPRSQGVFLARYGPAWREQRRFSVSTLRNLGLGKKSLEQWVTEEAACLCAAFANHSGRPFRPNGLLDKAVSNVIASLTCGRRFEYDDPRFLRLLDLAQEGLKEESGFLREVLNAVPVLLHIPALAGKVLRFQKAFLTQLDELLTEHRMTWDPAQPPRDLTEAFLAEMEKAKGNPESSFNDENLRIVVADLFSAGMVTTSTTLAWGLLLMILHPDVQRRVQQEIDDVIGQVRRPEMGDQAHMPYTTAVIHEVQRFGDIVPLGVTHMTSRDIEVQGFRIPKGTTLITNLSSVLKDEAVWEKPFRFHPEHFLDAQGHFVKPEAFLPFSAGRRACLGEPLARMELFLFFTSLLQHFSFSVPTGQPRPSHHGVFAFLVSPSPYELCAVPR
Sequence of Cytochrome P450 2C19 (P33261 whole entry): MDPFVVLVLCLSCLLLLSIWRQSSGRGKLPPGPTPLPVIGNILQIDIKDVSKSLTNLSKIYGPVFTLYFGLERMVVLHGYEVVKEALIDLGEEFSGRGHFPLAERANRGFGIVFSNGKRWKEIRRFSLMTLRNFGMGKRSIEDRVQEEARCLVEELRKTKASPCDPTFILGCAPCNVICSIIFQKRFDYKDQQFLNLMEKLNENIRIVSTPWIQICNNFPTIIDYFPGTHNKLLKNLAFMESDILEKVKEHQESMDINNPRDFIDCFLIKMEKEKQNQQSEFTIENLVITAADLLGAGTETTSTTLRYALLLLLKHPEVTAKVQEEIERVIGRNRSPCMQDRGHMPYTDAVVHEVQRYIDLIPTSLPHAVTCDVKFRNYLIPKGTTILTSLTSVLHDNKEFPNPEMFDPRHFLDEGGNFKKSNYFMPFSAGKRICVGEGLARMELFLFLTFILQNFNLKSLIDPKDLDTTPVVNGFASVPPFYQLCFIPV

IC50 [1]: 35.4 µM
SMILES: CC1(C(=O)NS(=O)(=O)Cc2ccc(F)cc2)CCN(c2nc3c(cc2C#N)C(=O)OC3)CC1

IC50 [1]: 15.9 µM
SMILES: N#Cc1cc2c(nc1N1CCC(C(=O)NS(=O)(=O)Cc3ccc(C(F)(F)F)cc3)CC1)COC2=O

SMILES: COC(=O)[C@H](c1ccccc1Cl)N1CCc2sccc2C1 [CLOPIDOGREL]
ED100 [2]: 2.36 mg/kg
ED50 [3]: 7 mg/kg
Activity [4]: 0.44 g
Activity [5]: 0.7 g
Activity [6]: 1.2 g
Activity [7]: 1.99 g

IC50 [1]: 4.28 µM
SMILES: Cc1ccc(CS(=O)(=O)NC(=O)C2CCN(c3nc4c(cc3C#N)C(=O)OC4)CC2)cc1

IC50 [1]: 32.8 µM
SMILES: Cc1ccc(CS(=O)(=O)NC(=O)C2(F)CCN(c3nc4c(cc3C#N)C(=O)OC4)CC2)cc1

IC50 [1]: > 300 µM
SMILES: CC1OC(=O)c2cc(C#N)c(N3CCC(C(=O)NS(=O)(=O)c4ccc(Cl)s4)CC3)nc21 (centres undefined)

IC50 [1]: 37.2 µM
SMILES: N#Cc1cc2c(nc1N1CCC(F)(C(=O)NS(=O)(=O)Cc3ccc(Cl)cc3)CC1)COC2=O

IC50 [1]: > 300 µM
SMILES: N#Cc1cc2c(nc1N1CCC(C(=O)NS(=O)(=O)Cc3ccccc3)CC1)CCOC2=O

IC50 [1]: 37.1 µM
SMILES: N#Cc1cc2c(nc1N1CCC(F)(C(=O)NS(=O)(=O)c3ccc(Cl)s3)CC1)COC2=O

IC50 [1]: > 300 µM
SMILES: CN1Cc2nc(N3CCC(C(=O)NS(=O)(=O)Cc4ccccc4)CC3)c(C#N)cc2C1=O

IC50 [1]: 1.64 µM
half-life [9]: 1.27 h
half-life [10]: 3.34 h
half-life [11]: 3.4 h
Cmax [12]: 479 ng/mL
half-life [13]: 1.26 h
Tmax [14]: 0.25 h
AUC(0-inf) [15]: 1060 ng·h/mL
MRT [16]: 1.98 h
IC50 [17]: > 50 µM
IC50 [18]: > 50 µM
IC50 [19]: 7.75 µM
IC50 [20]: > 50 µM
IC50 [21]: > 50 µM
IC50 [22]: > 50 µM
intrinsic clearance [23]: 27.6 mL/min/g
intrinsic clearance [24]: 10.5 mL/min/g
intrinsic clearance [25]: 10.3 mL/min/g
SMILES: CC1(C(=O)NS(=O)(=O)c2ccc(Cl)s2)CCN(c2nc3c(cc2C#N)C(=O)OC3)CC1
Activity [8]: Active

IC50 [1]: > 300 µM
SMILES: N#Cc1cc2c(nc1N1CCC(C(=O)NS(=O)(=O)Cc3ccccc3)CC1)CCC(Cl)C2=O (centres undefined)

IC50 [1]: 117 µM
SMILES: N#Cc1cc2c(nc1N1CCC(C(=O)NS(=O)(=O)Cc3ccccc3)CC1)CCCC2=O

IC50 [1]: 4.47 µM
half-life [9]: 2.53 h
half-life [10]: 2.85 h
half-life [11]: 1.32 h
Cmax [12]: 225 ng/mL
half-life [13]: 2.4 h
Tmax [14]: 0.25 h
AUC(0-inf) [15]: 417 ng·h/mL
MRT [16]: 2.31 h
IC50 [17]: > 50 µM
IC50 [18]: > 50 µM
IC50 [19]: 28.5 µM
IC50 [20]: > 50 µM
IC50 [21]: > 50 µM
IC50 [22]: > 50 µM
intrinsic clearance [23]: 13.8 mL/min/g
intrinsic clearance [24]: 12.3 mL/min/g
intrinsic clearance [25]: 26.6 mL/min/g
SMILES: N#Cc1cc2c(nc1N1CCC(C(=O)NS(=O)(=O)c3ccc(Cl)s3)CC1)COC2=O

IC50 [1]: > 300 µM
SMILES: CC1OC(=O)c2cc(C#N)c(N3CCC(C(=O)NS(=O)(=O)Cc4ccccc4)C3)nc21 (centres undefined)

IC50 [1]: 9.95 µM
SMILES: CC(c1ccccc1)S(=O)(=O)NC(=O)C1(F)CCN(c2nc3c(cc2C#N)C(=O)OC3)CC1 (centres undefined)

IC50 [1]: > 300 µM
SMILES: CC1OC(=O)c2cc(C#N)c(N3CCC(C(=O)NS(=O)(=O)Cc4ccccc4)CC3)nc21 (centres undefined)

IC50 [1]: 1.21 µM
Cmax [12]: 149 ng/mL
half-life [13]: 2.52 h
Tmax [14]: 0.25 h
AUC(0-inf) [15]: 291 ng·h/mL
MRT [16]: 3.83 h
SMILES: N#Cc1cc2c(nc1N1CCC(F)(C(=O)NS(=O)(=O)Cc3ccccc3)CC1)COC2=O

IC50 [1]: > 300 µM
SMILES: N#Cc1cc2c(nc1N1CCC(C(=O)NS(=O)(=O)Cc3ccccc3)C1)COC2=O (centres undefined)
